Assay results taken from publication PMC3107735 (Biochemistry, 2011).
Where “and” joins values, the source holds several entries; their conditions need not be identical. Equal values may be shown once.

Tests used:
thrombin [1] = molecular target: T1, thrombin (Bos taurus, UniProt P00735); conditions: DSC; increases from 57°C for thrombin; cited from earlier work
thrombin [2] = molecular target: T1, thrombin; test: Isothermal titration calorimetry; assay type: binding, bovine; conditions: for Ka / N (stoichiometry of binding) / ΔH / -TΔS / ΔG: thrombin in cell, 25°C; for Ka / N (stoichiometry of binding) / ΔH: pH 7.4; for -TΔS: computed from ΔG-ΔH; for ΔG: obtained from KA
TM45-thrombin = TM45-thrombin (Bos taurus, UniProt P00735); test: ITC, ligand titrated into TMEGF45-thrombin complex; assay type: binding, bovine; conditions: TM45-thrombin in cell, 25°C; for Ka / N (stoichiometry of binding) / ΔH: pH 7.4; for -TΔS: computed from ΔG-ΔH; for ΔG: obtained from KA
aptamer-thrombin complex = aptamer-thrombin complex (Bos taurus, UniProt P00735); test: ITC, ligand titrated into pre-formed aptamer-thrombin complex; assay type: binding, bovine; conditions: apt-thrombin in cell, 25°C; for Ka / N (stoichiometry of binding) / ΔH: pH 7.4; for -TΔS: computed from ΔG-ΔH; for ΔG: obtained from KA
PPACK-thrombin = PPACK-thrombin (Bos taurus, UniProt P00735); test: ITC, ligand titrated into PPACK-thrombin; assay type: binding, bovine; conditions: ppack-thrombin in cell, 25°C; for Ka / N (stoichiometry of binding) / ΔH: pH 7.4; for -TΔS: computed from ΔG-ΔH; for ΔG: obtained from KA
Summary of the method: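 Bovine α-thrombin treated with PPACK (1.1 μmol per 1 mL fraction, 3 h shaking, room temperature), re-purified by size exclusion the same day, and held at 6.5 μM in the cell (BCA). Buffer was 50 mM Bis-tris propane pH 7.4, 150 mM NaCl, 2.5 mM CaCl2. Degassed ligand at 65-70 μM was injected at 25°C with a 180 s initial delay. Heats were integrated and corrected for dilution; ΔG came from Ka and -TΔS from ΔG-ΔH.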

thrombin [3] = molecular target: T1, thrombin; test: Differential scanning calorimetry; design: species or system bovine; conditions: DSC; 25 μM thrombin; thrombin alone 56.9°C or 57.9°C (Figure 6 legend)

In the case of `NC(N)=NCCC[C@H](NC(=O)[C@@H]1CCCN1C(=O)[C@H](N)Cc1ccccc1)C(=O)CCl` [PPACK, DPhe-Pro-Arg-chloromethyl ketone], the “Tm of thrombin with ligand bound at the active site” value (thrombin [1]) is listed as 70 °C.

In the case of calcium, the “change in heat upon addition to thrombin in the cell (ITC)” value (thrombin [2]; calcium added to thrombin in the cell) is reported as “no measurable direct binding”.

For `CCC1CCN(C(=O)[C@H](CCCNC(=N)N)NS(=O)(=O)c2cccc3c(N(C)C)cccc23)CC1` [DAPA, dansyl-L-arginine-(3-ethyl-1,5-pantanediyl) amide], the Ka (TM45-thrombin; with 2.5 mM calcium) was 5.9 ± 2.2 ×10^7 M^-1, the “N (stoichiometry of binding)” value (TM45-thrombin; with 2.5 mM calcium) was 1.00 ± 0.06 and the ΔH (TM45-thrombin; with 2.5 mM calcium) was -5.0 ± 0.1 kcal/mol. For the same compound, the “-TΔS” value (TM45-thrombin; with 2.5 mM calcium) was -5.5 ± 0.2 kcal/mol, the ΔG (TM45-thrombin; with 2.5 mM calcium) was -10.5 ± 0.2 kcal/mol and the Ka (TM45-thrombin; without calcium) was 5.0 ± 1.8 ×10^7 M^-1. For the same compound, the “N (stoichiometry of binding)” value (TM45-thrombin; without calcium) was 0.86 ± 0.02, the ΔH (TM45-thrombin; without calcium) was -4.5 ± 0.2 kcal/mol and the “-TΔS” value (TM45-thrombin; without calcium) was -6.0 ± 0.4 kcal/mol. For the same compound, the ΔG (TM45-thrombin; without calcium) was -10.5 ± 0.2 kcal/mol, the Ka (aptamer-thrombin complex; with 2.5 mM calcium) was 5.6 ± 2.1 ×10^7 M^-1 and the “N (stoichiometry of binding)” value (aptamer-thrombin complex; with 2.5 mM calcium) was 1.06 ± 0.08. For the same compound, the ΔH (aptamer-thrombin complex; with 2.5 mM calcium) was -4.8 ± 0.2 kcal/mol, the “-TΔS” value (aptamer-thrombin complex; with 2.5 mM calcium) was -5.7 ± 0.4 kcal/mol and the ΔG (aptamer-thrombin complex; with 2.5 mM calcium) was -10.5 ± 0.3 kcal/mol. The Ka (aptamer-thrombin complex; without calcium) was 5.8 ± 0.37 ×10^7 M^-1, the “N (stoichiometry of binding)” value (aptamer-thrombin complex; without calcium) was 1.11 ± 0.1 and the ΔH (aptamer-thrombin complex; without calcium) was -4.2 ± 0.3 kcal/mol. The “-TΔS” value (aptamer-thrombin complex; without calcium) was -6.4 ± 0.7 kcal/mol, the ΔG (aptamer-thrombin complex; without calcium) was -10.6 ± 0.4 kcal/mol and the Ka (thrombin [2]; with 2.5 mM calcium) was 4.5 ± 0.5 ×10^7 M^-1. For the same compound, the “N (stoichiometry of binding)” value (thrombin [2]; with 2.5 mM calcium) was 0.9 ± 0.1, the ΔH (thrombin [2]; with 2.5 mM calcium) was -6.2 ± 0.04 kcal/mol and the “-TΔS” value (thrombin [2]; with 2.5 mM calcium) was -4.2 ± 0.1 kcal/mol. For the same compound, the ΔG (thrombin [2]; with 2.5 mM calcium) was -10.4 ± 0.1 kcal/mol, the Ka (thrombin [2]; without calcium) was 4.5 ± 2.5 ^1 ×10^7 M^-1 and the “N (stoichiometry of binding)” value (thrombin [2]; without calcium) was 0.9 ± 0.1. The “-TΔS” value (thrombin [2]; without calcium) was -4.4 ± 0.6 kcal/mol and the ΔG (thrombin [2]; without calcium) was -10.3 ± 0.4 kcal/mol.

In the case of GGTTGGTGTGGTTGG [aptamer], the Ka (PPACK-thrombin; with 2.5 mM calcium) is reported as 1.4 ± 0.6 ×10^7 M^-1, the “N (stoichiometry of binding)” value (PPACK-thrombin; with 2.5 mM calcium) is reported as 0.9 ± 0.1 and the ΔH (PPACK-thrombin; with 2.5 mM calcium) is reported as -21.0 ± 0.3 kcal/mol. For the same compound, the “-TΔS” value (PPACK-thrombin; with 2.5 mM calcium) was 11.3 ± 0.004 kcal/mol, the ΔG (PPACK-thrombin; with 2.5 mM calcium) was -9.7 ± 0.3 kcal/mol and the Ka (PPACK-thrombin; without calcium) was 0.8 ± 0.1 ×10^7 M^-1. The “N (stoichiometry of binding)” value (PPACK-thrombin; without calcium) was 0.98 ± 0.02, the ΔH (PPACK-thrombin; without calcium) was -17.7 ± 1.1 kcal/mol and the “-TΔS” value (PPACK-thrombin; without calcium) was 8.3 ± 1.2 kcal/mol. For the same compound, the ΔG (PPACK-thrombin; without calcium) was -9.4 ± 0.8 kcal/mol, the “melting (denaturation) temperature of thrombin with ligand bound at exosite 1” value (thrombin [3]) was 57.9 °C and 58.7 °C and the “N (stoichiometry of binding)” value (thrombin [2]; with 2.5 mM calcium) was 0.87 ± 0.04. The ΔH (thrombin [2]; with 2.5 mM calcium) was -22.4 ± 0.1 kcal/mol, the “-TΔS” value (thrombin [2]; with 2.5 mM calcium) was 12.6 ± 1.0 kcal/mol and the ΔG (thrombin [2]; with 2.5 mM calcium) was -9.8 ± 0.1 kcal/mol. The Ka (thrombin [2]; without calcium) was 0.9 ± 0.2 ×10^7 M^-1, the “N (stoichiometry of binding)” value (thrombin [2]; without calcium) was 0.96 ± 0.1 and the ΔH (thrombin [2]; without calcium) was -20.2 ± 0.8 kcal/mol. For the same compound, the ΔH (thrombin [2]; without calcium, listed as DNA aptamer) was -20.2 kcal/mol, the “-TΔS” value (thrombin [2]; without calcium) was 10.5 ± 0.9 kcal/mol and the ΔG (thrombin [2]; without calcium) was -9.7 ± 0.2 kcal/mol.
